The values below come from publication PMC3320048 (Angiogenesis, 2011).

Where a SMILES comes first, the peptide text is derived from it. Bridges are numbered along the chain shown (N, C = ends). Where no end group is shown, it is not given here.

Series [1] concerns human bladder epithelial cells (HBEC). In words: LDH release in epithelial cells. Format: cell-based. The note with it: 150 μg/ml, 24 hours, 37°C. The method in brief: (§1)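 Cells were grown at 37°C in humidified 5% CO2 and treated at about 50% confluence. Test compound (2 mg/ml stock in H2O) was added at 150 μg/ml in 2% FBS for 24 h at 37°C. LDH release was read with a commercial kit and normalised to background death in untreated cells. 0.1% (v/v) Triton X-100 defined maximal release.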

The test system of series [2] is neonatal human dermal fibroblasts (NHDF). In words: LDH release in fibroblasts. Format: cell-based. The note with it: 150 μg/ml, 24 hours, 37°C. The method in brief:
as §1
For orientation: LDH leaks from cells whose membrane has failed.

The next series has as its target CLIC1 (Homo sapiens, UniProt O00299). Nature of the series: Saturation binding assay. Summed up: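 Copper-coated microtiter wells were coated with 2 μg/ml purified His-tagged human CLIC1. Wells were incubated 1 h at room temperature with varying concentrations of carboxyfluorescein-labelled peptide in TBS with 200 mM n-octyl-β-D-glucoside and 1 mM CaCl2. After TBS washes, fluorescence was read at ex 485/em 520. Signal from His-tagged nucleolin-coated wells was subtracted as non-specific binding. Kd was derived from the binding curves.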

The subject of a further series is proliferating HUVEC. Nature of the series: Cytotoxicity assay. Format: cell-based.
Series [3] concerns DU145 subcutaneous xenografts. In words: DU145 tumor treatment study. It counts as in vivo, mice. Particulars: 300 μg i.p. 3x/week. Summed up: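 Male athymic nude mice carried 2-week-old subcutaneous DU145 flank xenografts averaging 40 mm3 at the start. They received carrier or test compound (300 μg) intraperitoneally three times per week. Tumour volume was measured with calipers at each treatment time point, and mice were weighed on day 15. Groups were compared by unpaired two-tailed t test or one-way ANOVA with Tukey post hoc test.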

In series [4] the test system is HUVEC. Nature of the series: Western blot of cytosolic fractions for LC3 and cathepsins. Format: cell-based, human. Summed up: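 Cytosolic fractions came from treated HUVEC using a subcellular fractionation kit. Proteins were resolved by SDS-PAGE, blotted to PVDF and checked for equal loading with 0.05% Ponceau S. Blots were blocked in 5% milk or BSA, probed overnight at 4°C for cathepsin C, cathepsin D and LC3B, and detected by peroxidase secondary antibodies with ECL. Lysosomes were labelled with 100 nM LysoTracker Red for 1 h before paraformaldehyde fixation.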

Series [5] has as its system HUVEC. Nature of the series: Flow cytometry assay of CLIC1 cell surface expression in suspended HUVEC. Format: cell-based, human. Particulars: peptide 300 μM. In general terms: A flow cytometer gives signals particle by particle.
The subject of another series is fibronectin. Particulars: cited from earlier work.
A further series relates to fibrinogen. Particulars: cited from earlier work.

Usually Kd stands for the free concentration of one partner at which half of the binding sites on the other are occupied at equilibrium, for simple one-to-one binding. Low values mean a tighter complex, high ones a looser complex. As for `CC[C@H](C)[C@@H]1NC(=O)[C@H](CC(C)C)NC(=O)CNC(=O)[C@@H](N)CSSC[C@@H](C(=O)O)NC(=O)[C@H](CCC(=O)O)NC(=O)[C@H](CC(N)=O)NC(=O)[C@H](CCCCN)NC(=O)[C@H](CCC(N)=O)NC(=O)[C@H]([C@@H](C)CC)NC1=O` [CLT1] (H-CGLIIQKNEC-OH; disulfide 1-10), the “cytotoxicity in epithelial cells (LDH release)” value in [1] is listed as “little effect”. Further, the “cytotoxicity in fibroblasts (LDH release)” value in series [2] is “little effect”. For the same compound, the Kd on CLIC1 amounted to 10.2 µM. For the same compound, in the series with proliferating HUVEC (HUVEC cultured at 4°C versus 37°C, 150 μg/ml, 24 hours, LDH release), the “CLT1-induced cytotoxicity at 4°C” value was “protected endothelial cells from CLT1-induced cytotoxicity”. For the same compound, in the series on proliferating HUVEC (HUVEC, CLIC1 siRNA versus control siRNA, 24 hours, LDH release), the “cytotoxicity of CLT1 after CLIC1 knockdown” value was “significantly reduced”. In the series on proliferating HUVEC (HUVEC, LDH release over time), the “earliest time at which cytotoxicity was detected” value is 3.5 h. Further, in [3] (day 15 of the treatment study), the “body weight of the mice” value is reported as “remained unchanged”.
Take `CO/C1=C\C(C)=C\[C@@H](C)[C@@H](O)[C@@H](C)C/C(C)=C/C=C/[C@H](OC)[C@@H]([C@@H](C)[C@@H](O)[C@H](C)[C@@]2(O)C[C@@H](O)[C@H](C)[C@@H](C(C)C)O2)OC1=O` [bafilomycin A1, reference compound]: the “effect of pretreatment on CLT1 cytotoxicity (LDH release)” value in the series with proliferating HUVEC (HUVEC, 20 nM bafilomycin A1 for 1 hour prior to CLT1 25 μg/ml for 24 hours) was “ameliorated cytotoxicity of CLT1”.
Consider “CGLKIQKNEC (disulfide 1-10 (inferred)) [CLT1-IK1]”, for which the “LC3-II conversion (autophagy marker)” value in the series with HUVEC [4] (HUVEC cytosolic fractions, 7 hours, 7.5–75 μg/ml, immunoblot) is on record as “did not induce”. The “lysosome dysfunction (cathepsin C and D leakage, lysotracker)” value in the series on HUVEC [4] (HUVEC, 75 μg/ml 24 hours immunoblot, 10 μg/ml fluorescein-conjugated peptide, lysotracker) is recorded as “did not induce”.
Take “CNAGESSKNC (disulfide 1-10 (inferred)) [CLT2, reference compound]”: the “tumor growth (tumor volume)” value in [3] (DU145 xenografts, n=12/treatment group) is reported as “no anti-angiogenic or anti-tumor effects”.
Regarding GRADSP, the “effect on CLIC1 cell surface localization induced by CLT1-fibronectin co-aggregates” value in the series with HUVEC [5] is “not by an inactive peptide”.
Regarding GRGDSP [reference compound], in the series with proliferating HUVEC (HUVEC, peptide 300 μM, 24 hours, LDH release), the “effect on cytotoxic function of CLT1” value is “inhibited the cytotoxic function of CLT1”. In addition, in the series on HUVEC [5], the “effect on CLIC1 cell surface localization induced by CLT1-fibronectin co-aggregates” value is reported as “partially inhibited”.
With anginex, the “aggregate formation when mixed with fibronectin” value in the series with fibronectin was “form large insoluble aggregates”. In the series with fibrinogen, the “aggregate formation when mixed with fibrinogen” value is “form large insoluble aggregates”.
